Series [1] deals with Radical scavenging activity. Description: Antioxidant activity assessed as DPPH free radical scavenging activity after 30 mins by spectrophotometric analysis. The format is functional. Summed up:
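Methanolic DPPH at 400 μM combined with serially diluted sample (1:9 by volume), 30 min at 37 °C in the dark, absorbance at 517 nm. Scavenging % = [1 − (A − C)/B] × 100, with a sample-only blank and MeOH as negative control. IC50 values are mean ± SD of three determinations.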
On the technique in general: The DPPH test is a chemical assay of radical scavenging.

For series [2], the system named is SH-SY5Y. Description: Neuroprotective activity in human SH-SY5Y cells assessed as inhibition H2O2-induced reduction of cell viability at 10 uM after 24 hrs by phase-contrast micrograph analysis. The format is functional, cell-based. Summed up:
(§1)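 SH-SY5Y cells seeded at 1×10^4 cells/well. After 24 h, medium replaced with compound (1.25, 2.5, 5, 10 μM) for 24 h at 37 °C. Cells then exposed to 100 μM H2O2 for 24 h and assessed by MTT, with phase-contrast images (200×). Viability given relative to cells without H2O2, three independent experiments.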

Series [3] deals with Amyloid-beta precursor protein (Homo sapiens) (UniProt P05067). As to the kind of experiment: Inhibition of amyloid beta (1 to 42) (unknown origin) self-induced aggregation at 20 uM after 46 to 48 hrs by thioflavin-T based fluorometric assay. Summed up:
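HFIP-pretreated Aβ(1–42) redissolved at 25 μM in 50 mM phosphate buffer, pH 7.4. Compound at 20 μM final, with 10% final solvent, run in independent triplicates with a solvent control. Incubated in the dark at room temperature for 46–48 h without agitation. 5 μM ThT in glycine-NaOH pH 8.0 added, ex/em 446/490 nm. Inhibition = 100 − (IFi/IFo × 100).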

Series [4] has the same target. Description: Inhibition of Cu2+-induced amyloid beta (1 to 42) (unknown origin) aggregation at 50 uM after 24 hrs by thioflavin-T based fluorometric assay. The method, boiled down:
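Aβ(1–42) at 25 μM final in HEPES pH 6.6 with NaCl, with or without 25 μM Cu2+, plus 50 μM compound, incubated at 37 °C for 24 h. Sample diluted into 50 mM glycine-NaOH pH 8.0 containing 5 μM ThT, read at ex/em 446/490 nm. Mean ± SD of three independent experiments.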

The nature of series [5]: Cytotoxicity against human SH-SY5Y cells assessed as reduction of cell viability at 1 to 50 uM after 24 hrs by MTT assay. The format is cell-based. The method, boiled down:
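SH-SY5Y cells grown in EMEM/Ham's F-12 (1:1) with 10% FBS, penicillin and streptomycin, 37 °C, 5% CO2. Seeded at 1×10^4 cells/well, switched to serum-free medium, exposed to compound for 24 h. MTT 4 h at 37 °C, formazan dissolved in DMSO, A570 with 630 nm reference. Mean ± SD of three independent experiments.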

Series [6] relates to SH-SY5Y. As to the kind of experiment: Neuroprotective activity in human SH-SY5Y cells assessed as inhibition H2O2-induced reduction of cell viability at 1.25 to 10 uM after 24 hrs by phase-contrast micrograph analysis. The class given is functional, cell-based. The note with it: in the assay text read “MTT assay” for “phase-contrast micrograph analysis”. Summed up:
as §1
In general terms: Formazan colour is commonly taken as a measure of viable cells.

Series [7] concerns the target Amyloid-beta precursor protein (Homo sapiens) (UniProt P05067). Description: Inhibition of Cu2+-induced amyloid beta (1 to 42) (unknown origin) aggregation assessed as reduction of H2O2 production at 800 nM after 30 mins by HRP/Amplex red assay. Summed up:
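Mixture of CuCl2 400 nM, Aβ, compound 800 nM (1% DMSO) and sodium ascorbate 10 μM in phosphate buffer, 30 min at room temperature. Amplex Red/HRP working solution then added and incubated a further 30 min at room temperature. Fluorescence read at ex/em 530/590 nm, at least three measurements.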

The nature of series [8]: Metal chelating activity of the compound assessed as Fe2+-compound complex formation at 25 uM by UV-vis spectrometry. The format is physicochemical.
Series [9] is described as follows: Ratio of resveratrol IC50 to compound IC50 for DPPH free radical scavenging activity.
Series [10] is described as follows: Metal chelating activity of the compound assessed as Cu2+-compound complex formation at 25 uM by UV-vis spectrometry. The format is physicochemical. The method, boiled down:
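Difference UV–vis spectra obtained by subtracting metal-alone and compound-alone spectra from the spectra of the mixture. Stoichiometry assessed with ligand fixed at 25 μmol/L and Cu2+ titrated from 2 to 50 μmol/L.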

Structures are written as SMILES. Activity calls are given as the source filed them. No cut-off for these calls is given here.

Chain of Amyloid-beta precursor protein (Homo sapiens) (P05067 whole entry): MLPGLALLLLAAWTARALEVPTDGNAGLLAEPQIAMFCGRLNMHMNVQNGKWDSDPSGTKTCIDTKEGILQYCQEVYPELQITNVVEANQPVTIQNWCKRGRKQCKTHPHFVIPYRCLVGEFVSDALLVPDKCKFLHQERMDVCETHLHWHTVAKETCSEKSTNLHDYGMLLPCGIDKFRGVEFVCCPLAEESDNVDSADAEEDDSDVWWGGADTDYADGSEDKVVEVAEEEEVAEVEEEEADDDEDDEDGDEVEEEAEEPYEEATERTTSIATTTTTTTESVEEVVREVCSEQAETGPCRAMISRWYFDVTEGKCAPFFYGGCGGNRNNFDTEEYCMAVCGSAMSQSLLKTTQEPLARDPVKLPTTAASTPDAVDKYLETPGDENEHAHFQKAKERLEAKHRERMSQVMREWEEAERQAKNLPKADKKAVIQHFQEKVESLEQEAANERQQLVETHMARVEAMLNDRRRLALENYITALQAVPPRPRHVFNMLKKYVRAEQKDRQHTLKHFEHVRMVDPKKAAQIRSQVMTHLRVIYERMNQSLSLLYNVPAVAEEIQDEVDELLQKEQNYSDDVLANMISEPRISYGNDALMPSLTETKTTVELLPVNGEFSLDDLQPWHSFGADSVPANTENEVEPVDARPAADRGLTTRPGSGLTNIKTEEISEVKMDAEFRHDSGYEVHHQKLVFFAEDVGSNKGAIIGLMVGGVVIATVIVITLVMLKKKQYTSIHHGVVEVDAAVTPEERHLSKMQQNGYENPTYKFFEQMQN

For `Oc1ccc(/C=C/c2cc(O)cc(O)c2)cc1` [RESVERATROL], the IC50 – broadly, the concentration needed to halve the response being measured – in series [1] turned out to be 109 µM. Besides, the outcome in the series on SH-SY5Y [2] was Active. Besides, the inhibition (commonly the change of the read-out against control, counted positive when it falls) in [3] stood at 64.2%.

For the compound `COc1ccc(/C=N/c2ccccc2O)cc1`, the IC50 in series [1] amounted to 32.7 µM. In series [3], this compound displayed an inhibition of 35.7%.

As for `Oc1ccc(/C=N/c2ccccc2O)c(O)c1`, in [1], the IC50 worked out at 37.8 µM. Moreover, in series [3], the inhibition worked out at 63.1%.

Take `Oc1ccc(/C=N/c2ccccc2O)cc1`: in series [1], the IC50 is 26.5 µM. In addition, the inhibition in series [4] worked out at 83.7%; in series [3] it was 70.9%. The Activity entry in series [5] is on record as “Non-toxic”. Moreover, the result in the series with SH-SY5Y [6] was Active.

As to `O=C(O)CN(CCN(CC(=O)O)CC(=O)O)CC(=O)O`, the inhibition in [7] is greater than 90%.

Regarding `Oc1c(I)cc(Cl)c2cccnc12`, the inhibition in series [4] was determined as 66.7%; in series [7], 75%.

In the case of `Oc1ccccc1/C=N/c1ccccc1O`, the 50% inhibitory concentration (IC50) in series [1] was found to be 51.8 µM. Further, the inhibition in series [3] was 67.2%.

Regarding `COc1ccc(/C=N/c2ccccc2O)cc1OC`, the IC50 in [1] came out at 28.5 µM. This compound also registered an inhibition in series [3] of 39.4%.

Turning to `Oc1ccccc1/C=N/c1cccc(F)c1`, the half-maximal inhibitory concentration (IC50) in series [1] is greater than 2000 µM. Besides, the inhibition in series [3] came out at 31.3%.

As for `Oc1ccccc1/N=C/c1cccc(F)c1`, the IC50 in series [1] worked out at 36.8 µM. For the same compound, the inhibition in series [4] turned out to be 70.2%; in [3], 67.6%. The Activity result in series [5] was “Non-toxic”. Moreover, the result in the series on SH-SY5Y [6] was Active.

As to `Oc1ccccc1/N=C/c1ccc(F)cc1`, the half-maximal inhibitory concentration (IC50) in series [1] came to 41.3 µM. Moreover, the inhibition in [3] is 67.8%.

Regarding `COc1ccc(O)c(/C=N/c2ccccc2)c1`, the IC50 in [1] came to 794 µM. This compound also showed an inhibition in series [3] of 29%.

For the compound `Oc1ccccc1/C=N/c1ccc(F)cc1`, in [1], the IC50 was greater than 2000 µM. The compound also yielded an inhibition in series [3] of 24.9%.

For `CN(C)c1ccc(/C=N/c2ccccc2O)cc1`, the IC50 in [1] turned out to be 45.1 µM. Also, in series [3], the inhibition turned out to be 55.8%.

In the case of `Oc1cccc(/N=C/c2ccccc2O)c1`, in series [1], the IC50 was greater than 2000 µM. The same compound gave an inhibition in series [3] of 66.1%.

With `Oc1ccccc1/C=N/c1ccccc1` [2-((PHENYLIMINO)METHYL)PHENOL], the IC50 in [1] is greater than 2000 µM. Moreover, in [3], the inhibition turned out to be 44.9%.

Consider `Oc1ccccc1/N=C/c1ccccc1F`, for which the IC50 in series [1] was 43.9 µM. Further, the inhibition in series [3] was found to be 69.4%.

In the case of `Oc1cccc(/C=N/c2ccccc2O)c1`, in series [1], the concentration for half-maximal inhibition (IC50) stood at 66.6 µM. This compound also came in with an inhibition in series [3] of 64.3%.

With `Oc1ccccc1/N=C/c1ccccc1`, the concentration for half-maximal inhibition (IC50) in series [1] was 39.9 µM. The compound further had an inhibition in [3] of 51.7%.

As for `Oc1ccc(Cl)cc1/C=N/c1ccccc1`, the IC50 in [1] was greater than 2000 µM. This compound showed an inhibition in series [3] of 33.8%.

As for `Oc1ccc(/C=N/c2ccccc2O)cc1O`, the IC50 in [1] turned out to be 14.1 µM. For the same compound, the Activity result in series [8] was “Active”; in series [5], “Non-toxic”; in [10] it was “Active”. Moreover, the Ratio IC50 in series [9] was 7.7. The inhibition in series [4] was found to be 68.1%; in series [3] it was 64.6%; in series [7], 80%. For the same compound, the result in the series on SH-SY5Y [6] was Active.

Take `Oc1ccc(/N=C/c2ccccc2O)cc1`: the 50% inhibitory concentration (IC50) in series [1] came to 399 µM. In series [3], this compound gave an inhibition of 71.2%.

For `Oc1ccccc1/C=N/c1ccccc1F`, in series [1], the concentration for half-maximal inhibition (IC50) is greater than 2000 µM. The same compound showed an inhibition in series [3] of 27.8%.
